# In ChEMBL document CHEMBL2434893, “Synthesis, DNA binding and anti-leukemic activity of an aminoacyl nucleolipid” (Bioorg Med Chem Lett, 2013):
# Activity calls are given as the source filed them. The calls are words filed in the database; no cut-off is given here.
# Key:
# BT-549 = test: Cytotoxicity against human BT549 cells assessed as cell growth at 10 uM after 48 hrs by SRB assay relative to control; type: functional; settings: BT-549, 48 h, read-out: Activity
# Procedure, shortened: (§1)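 NCI Developmental Therapeutics Program 60-cell-line screen at a single dose of 10 μM. Cells incubated with compound for 48 h at 37 °C before viability determination.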
# [1] = Binding affinity to GRP78 duplex DNA (unknown origin) assessed as change in melting temperature at 0.2 mM after 36 hrs by thermal denaturation assay
# Procedure, shortened: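 Duplex DNA (1.1 μM) annealed from complementary strands in phosphate buffer (140 mM KCl, 1 mM MgCl₂, 5 mM sodium phosphate, pH 7.2), with ligand 0.2–3.9 mM. Melting followed as % hyperchromicity at 260 nm over 5–90 °C. Tm shift measured against native duplex.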
# T47D = test: Cytotoxicity against human T47D cells assessed as cell growth at 10 uM after 48 hrs by SRB assay relative to control; type: functional; settings: read-out: Activity
# Procedure, shortened: (§2)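 Single-dose (10 μM) screen run by the NCI Developmental Therapeutics Program on its 60 human cancer cell line panel. Viability was determined after 48 h incubation with the cells at 37 °C.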
# MDA-MB-435 = test: Cytotoxicity against human MDA-MB-435 cells assessed as cell growth at 10 uM after 48 hrs by SRB assay relative to control; type: functional; settings: MDA-MB-435, 48 h, read-out: Activity; procedure, shortened: as §1
# NCI-H23 = test: Cytotoxicity against human NCI-H23 cells assessed as cell growth at 10 uM after 48 hrs by SRB assay relative to control; type: functional; settings: NCI-H23, 48 h, read-out: Activity; procedure, shortened: as §1
# MOLT-4 = test: Cytotoxicity against human MOLT4 cells assessed as cell growth at 10 uM after 48 hrs by SRB assay relative to control; type: functional; settings: MOLT-4, 48 h, read-out: Activity; procedure, shortened: as §1
# [2] = Binding affinity to GRP78 duplex DNA (unknown origin) after 36 hrs by gel shift mobility assay
# Procedure, shortened: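 Complementary strands (0.57 μM) annealed in 30% sucrose in TAE buffer (89 mM Tris/acetate, 2.5 mM EDTA, […]), incubated 36 h at 37 °C with ligand at 0, 5, 25, 50, 100 equiv per DNA phosphate (0, 0.2, 0.9, 1.9, 3.9 mM). Run on 24% native PAGE. DNA bands visualized by UV-shadowing at 260 nm. K_D taken from the duplex band ratio with versus without ligand.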
# IGROV-1 = test: Cytotoxicity against human IGROV1 cells assessed as cell growth at 10 uM after 48 hrs by SRB assay relative to control; type: functional; settings: IGROV-1, 48 h, read-out: Activity; procedure, shortened: as §1
# [3] = Stability in phosphate buffer assessed as formation of guanine-tetraplex structure at 0.2 to 3.9 mM at 25 degC by CD spectrophotometric analysis; type: physicochemical; settings: 3900 µM
# Procedure, shortened: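 GRP78 DNA duplex was annealed from complementary single strands in phosphate binding buffer (140 mM KCl, 1 mM MgCl₂, 5 mM Na₂HPO₄, pH 7.2), then titrated with ligand at 0.2–3.9 mM. CD spectra were recorded, and molar ellipticity was followed at the 260–280 nm maximum and the 248 nm minimum.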
# SK-MEL-5 = test: Cytotoxicity against human SK-MEL-5 cells assessed as cell growth at 10 uM after 48 hrs by SRB assay relative to control; type: functional; settings: SK-MEL-5, 48 h, read-out: Activity; procedure, shortened: as §1
# SF-295 = test: Cytotoxicity against human SF295 cells assessed as cell growth at 10 uM after 48 hrs by SRB assay relative to control; type: functional; settings: SF-295, 48 h, read-out: Activity; procedure, shortened: as §1
# OVCAR-4 = test: Cytotoxicity against human OVCAR4 cells assessed as cell growth at 10 uM after 48 hrs by SRB assay relative to control; type: functional; settings: OVCAR-4, 48 h, read-out: Activity; procedure, shortened: as §1
# TK-10 = test: Cytotoxicity against human TK10 cells assessed as cell growth at 10 uM after 48 hrs by SRB assay relative to control; type: functional; settings: TK-10, 48 h, read-out: Activity; procedure, shortened: as §2
# [4] = Cytotoxicity against human NCI-ADR-RES cells assessed as cell growth at 10 uM after 48 hrs by SRB assay relative to control; type: functional; settings: read-out: Activity; procedure, shortened: as §1
# MDA-MB-468 = test: Cytotoxicity against human MDA-MB-468 cells assessed as cell growth at 10 uM after 48 hrs by SRB assay relative to control; type: functional; settings: MDA-MB-468, 48 h, read-out: Activity; procedure, shortened: as §1
# LOX IMVI = test: Cytotoxicity against human LOXIMVI cells assessed as cell growth at 10 uM after 48 hrs by SRB assay relative to control; type: functional; settings: read-out: Activity; procedure, shortened: as §1
# SR = test: Cytotoxicity against human SR cells assessed as cell growth at 10 uM after 48 hrs by SRB assay relative to control; type: functional; settings: read-out: Activity; procedure, shortened: as §2
# SNB-75 = test: Cytotoxicity against human SNB75 cells assessed as cell growth at 10 uM after 48 hrs by SRB assay relative to control; type: functional; settings: SNB-75, 48 h, read-out: Activity; procedure, shortened: as §2
# U-251 = test: Cytotoxicity against human U251 cells assessed as cell growth at 10 uM after 48 hrs by SRB assay relative to control; type: functional; settings: U-251, 48 h, read-out: Activity; procedure, shortened: as §2
# K562 = test: Cytotoxicity against human K562 cells assessed as cell growth at 10 uM after 48 hrs by SRB assay relative to control; type: functional; settings: K562, 48 h, read-out: Activity; procedure, shortened: as §1
# SK-OV-3 = test: Cytotoxicity against human SKOV3 cells assessed as cell growth at 10 uM after 48 hrs by SRB assay relative to control; type: functional; settings: SK-OV-3, 48 h, read-out: Activity; procedure, shortened: as §2
# [5] = Binding affinity to GRP78 duplex DNA (unknown origin) at 0.2 to 3.9 mM by CD spectrophotometric analysis
# Procedure, shortened: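 CD spectra recorded on duplex DNA (1.1 μM) in phosphate buffer (140 mM KCl, 1 mM MgCl₂, 5 mM sodium phosphate, pH 7.2) titrated with ligand 0–3.9 mM. Samples prepared as for melting. Molar ellipticity followed at the 260–280 nm maximum and the 248 nm minimum.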
# HL-60(TB) = test: Cytotoxicity against human HL-60(TB) cells assessed as cell growth at 10 uM after 48 hrs by SRB assay relative to control; type: functional; settings: HL-60, 48 h, read-out: Activity
# Procedure, shortened: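 Single-dose screen run by the NCI Developmental Therapeutics Program on its 60 human cancer cell line panel, leukemia lines included. Cells were exposed to 10 μM ligand and incubated at 37 °C for 48 h. Cell viability was then determined.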
# HCC 2998 = test: Cytotoxicity against human HCC2998 cells assessed as cell growth at 10 uM after 48 hrs by SRB assay relative to control; type: functional; settings: HCC 2998, 48 h, read-out: Activity; procedure, shortened: as §1
# HT-29 = test: Cytotoxicity against human HT-29 cells assessed as cell growth at 10 uM after 48 hrs by SRB assay relative to control; type: functional; settings: HT-29, 48 h, read-out: Activity; procedure, shortened: as §1
# HOP-62 = test: Cytotoxicity against human HOP62 cells assessed as cell growth at 10 uM after 48 hrs by SRB assay relative to control; type: functional; settings: HOP-62, 48 h, read-out: Activity; procedure, shortened: as §1
# HCT-116 = test: Cytotoxicity against human HCT116 cells assessed as cell growth at 10 uM after 48 hrs by SRB assay relative to control; type: functional; settings: HCT-116, 48 h, read-out: Activity; procedure, shortened: as §1
compound,measurement,setting,value
CCCCCCCCCCCCCCCC(=O)O[C@@H]1[C@H](OC(=O)CCCCCCCCCCCCCCC)[C@@H](C(=O)N[C@@H](CCCCN)C(=O)OC)O[C@H]1n1cnc2c(=O)[nH]c(NC(=O)C(C)C)nc21.Cl,growth at 10 µM,BT-549,105%
same,ΔTm,[1],4 °C
same,growth at 10 µM,T47D,88.2%
same,growth at 10 µM,MDA-MB-435,99.7%
same,growth at 10 µM,NCI-H23,97.8%
same,growth at 10 µM,MOLT-4,93.4%
same,Kd,[2],700 µM
same,growth at 10 µM,IGROV-1,91.8%
same,Stability,[3],Stable
same,growth at 10 µM,SK-MEL-5,101%
same,growth at 10 µM,SF-295,108%
same,growth at 10 µM,OVCAR-4,120%
same,growth at 10 µM,TK-10,101%
same,growth at 10 µM,[4],102%
same,growth at 10 µM,MDA-MB-468,83.1%
same,growth at 10 µM,LOX IMVI,93.5%
same,growth at 10 µM,SR,9.69%
same,growth at 10 µM,SNB-75,94.1%
same,growth at 10 µM,U-251,90.2%
same,growth at 10 µM,K562,82.9%
same,growth at 10 µM,SK-OV-3,99.4%
same,Activity,[5],Active
same,growth at 10 µM,HL-60(TB),98.3%
same,growth at 10 µM,HCC 2998,101%
same,growth at 10 µM,HT-29,98.2%
same,growth at 10 µM,HOP-62,104%
same,growth at 10 µM,HCT-116,85.4%
